Data set [1] is filed under the species Cavia porcellus. Put plainly: Dissociation constant of the drug-receptor complex was measured in guinea pig ileum. In kind it is functional.
The species entered for data set [2] is Cavia porcellus. The data set is described as follows: In vitro muscarinic activity was measured on isolated guinea pig ileum. The data set is classed as functional. In a few lines: (§1)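 Guinea pig ileum segments in Tyrode solution pH 7.4, 37 °C, with 0.3 mM hexamethonium. Isotonic contractions at 1 g tension. Cumulative concentration–response curves, concentration raised stepwise by a factor of 2.15. Means ± SE over tissues.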

The species entered for data set [3] is Cavia porcellus. The data set is described as follows: In vitro muscarinic activity was measured on isolated guinea pig urinary bladder. The data set is classed as functional. In a few lines:
(§2)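 Guinea pig urinary bladder strips in Tyrode solution pH 7.4, 37 °C, containing 0.3 mM hexamethonium. Isotonic recording at 1 g tension. Cumulative concentration–response curves, concentration raised stepwise by a factor of 3.16.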

For data set [4], the target named is Muscarinic acetylcholine receptor. Put plainly: Binding affinity to Muscarinic acetylcholine receptor in rat cerebral cortex. In kind it is tissue-based.
Data set [5] concerns the target T1, Muscarinic acetylcholine receptor (Rattus norvegicus) (UniProt P08482+P08483+P08485+P08911+P10980). Put plainly: Percentage of high affinity sites was determined in rat cerebral cortex. The data set is classed as tissue-based.
For data set [6], the species on record is Cavia porcellus. Put plainly: Dissociation constant of the drug-receptor complex was measured in guinea pig urinary bladder. In kind it is functional.
The next data set relates to Mus musculus. Put plainly: Sialalogic activity was measured in mice after intravenous administration. In kind it is functional. In a few lines: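 Male Swiss-Webster mice (24–30 g). Drugs in 0.9% NaCl given iv in the tail. Salivation was scored by blotting the mouth onto absorbent tissue during the first 10 min. ED50 by the up-and-down method, six or more animals per determination.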

Data set [7] can be described thus: (§3) Acute toxicity was measured in mice. The data set is classed as organism-based. To be noted: mouse, in vivo. In a few lines: (§4)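 Male Swiss-Webster mice, 24-30 g. Drug dissolved in 0.9% NaCl, given iv in the tail. LD50 estimated by the up-and-down method, using six or more animals per determination. Mortality counted at 1 h.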
The species named for data set [8] is Cavia porcellus. Put plainly: Relative efficacy of compound was determined in guinea pig urinary bladder. In kind it is functional.
Data set [9] concerns the target T1, Muscarinic acetylcholine receptor (Rattus norvegicus). The data set is described as follows: Low affinity dissociation constant to Muscarinic acetylcholine receptor in rat cerebral cortex. In kind it is tissue-based.
For data set [10] the target is unchanged. Put plainly: High affinity dissociation constant to Muscarinic acetylcholine receptor in rat cerebral cortex. The data set is classed as tissue-based.
For data set [11], the species on record is Cavia porcellus. Put plainly: Relative efficacy of compound was determined in guinea pig iluem. In kind it is functional.
The nature of data set [12]: Equipotent molar ratio measured on frog rectus abdominis. In kind it is functional, Rectus abdominis muscle. In a few lines: (§5)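 Frog rectus abdominis in aerated Clark-Ringer solution pH 7.4 at 22 °C. Noncumulative concentration–response curves, 5 min exposure per concentration. Isotonic contractions recorded.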
Data set [13] can be described thus: Equipotent molar ratio (EPMR) was measured on frog rectus abdominis. The data set is classed as functional, Rectus abdominis muscle. In a few lines:
as §5

Data set [14] in a line: Ratio of equipotent molar ratio (EPMR) of frog rectus to EPMR of guinea pig ileum. In kind it is functional.
Data set [15] can be described thus: The equipotent molar ratio (EPMR) relative to oxotremorine on isolated guinea pig. In kind it is functional. The conditions noted are these: in the assay text read “relative to carbachol” for “relative to oxotremorine”. In a few lines:
as §1

A short description of data set [16]: In vitro nicotinic activity was measured on frog rectus abdominis. In kind it is functional, tissue-based, Rectus abdominis muscle. The method, boiled down:
as §5

The nature of data set [17]: The equipotent molar ratio (EPMR) relative to oxotremorine on isolated guinea urinary bladder. The conditions noted are these: in the assay text read “relative to carbachol” for “relative to oxotremorine”. The data set is classed as functional. The method, boiled down: as §2
For data set [18], the species on record is Cavia porcellus. Put plainly: Relative efficacy of compound was determined was determined in guinea pig bladder. In kind it is functional.
Data set [19] in a line: as §3. To be noted: mouse, in vivo. In a few lines: as §4

With `C[N+](C)(C)CC#CCN1CCCC1=O.[I-]` [OXOTREMORINE METHIODIDE], the Kd in the data set listed under Cavia porcellus [1] came to 2.9 µM; in the data set listed under Cavia porcellus [6], 4.3 µM. Moreover, the EC50 in the data set filed under Cavia porcellus [2] was 0.023 µM; in the data set filed under Cavia porcellus [3] it was 0.37 µM. Moreover, the half-maximal inhibitory concentration (IC50) in data set [4] was 1.2 µM. The same compound showed a Binding in data set [5] of 31.3%. The compound also yielded an ED50 in the data set with Mus musculus of 0.058 µmol/kg. In [7], the 50% lethal dose (LD50) was found to be 1 µmol/kg. Further, the figures for the Efficacy in the data set filed under Cavia porcellus [8] and in the data set filed under Cavia porcellus [11] were 0.88 and 0.95, respectively. In addition, the KL in data set [9] was 5.4 µM. In data set [10], this compound came in with a KH of 0.019 µM. For the same compound, in [12], the Ratio amounted to 2.1.
Consider `C[S+](C)CC#CCN1CCCC1=O.[Cl-]`, for which the Kd was 1.5 µM in the data set listed under Cavia porcellus [1] and 1.3 µM in the data set listed under Cavia porcellus [6]. Besides, the values for the EC50 (in the data set filed under Cavia porcellus [2]; in the data set listed under Cavia porcellus [3]; in [16]) were 0.029 µM, 0.2 µM and 29 µM, respectively. In addition, the Ratio in data set [13] turned out to be 8.1; in data set [14], 33.8; in data set [15], 0.24; in data set [17], 0.32. For the same compound, the half-inhibitory concentration (IC50) in data set [4] was found to be 0.8 µM. Further, the Binding in [5] stood at 28.4%. Besides, the ED50 in the data set with Mus musculus amounted to 0.024 µmol/kg. In data set [7], this compound gave an LD50 of 2.8 µmol/kg. The same compound gave a KL in data set [9] of 2.2 µM. The figures for the Efficacy in the data set listed under Cavia porcellus [18] and in the data set listed under Cavia porcellus [11] were 0.48 and 0.41, respectively. Also, in data set [10], the KH is 0.011 µM.
Take `O=C1CCC(=O)N1CC#CC[S+]1CCCC1.[Cl-]`: the results for the Kd in the data set listed under Cavia porcellus [1] and in the data set filed under Cavia porcellus [6] were 7.5 µM and 13.1 µM, respectively. Besides, the figures for the EC50 (in the data set listed under Cavia porcellus [2]; in data set [16]) were 7.9 µM and 66.2 µM, respectively. This compound also gave an IC50 in data set [4] of 3.3 µM. For the same compound, the LD50 in [7] is 3.5 µmol/kg. The Ratio in data set [15] came to 81; in data set [12], 18. Moreover, in the data set filed under Cavia porcellus [11], the Efficacy was 0.0061.
In turn, `C[N+](C)(C)CCOC(N)=O.[Cl-]` [CARBACHOL] had an LD50 in [19] of 1.7 µmol/kg. The same compound yielded an ED50 with Mus musculus of 0.083 µmol/kg. For the same compound, the Efficacy in the data set listed under Cavia porcellus [8] and in the data set listed under Cavia porcellus [11] was 1 in each case. The EC50 in data set [16] is 3.8 µM.
On to `C[S+](C)CC#CCN1C(=O)CCC1=O.[Cl-]`, for which the values for the Kd in the data set filed under Cavia porcellus [1] and in the data set listed under Cavia porcellus [6] were 6.9 µM and 5.9 µM, respectively. In addition, the EC50 in the data set listed under Cavia porcellus [2] was 0.41 µM; in the data set filed under Cavia porcellus [3], 1.7 µM; in data set [16], 2600 µM. The IC50 in data set [4] worked out at 5.4 µM. Moreover, the Binding in [5] came to 27.4%. In the data set on Mus musculus, this compound yielded an ED50 of 0.48 µmol/kg. In addition, the LD50 in data set [7] worked out at 70 µmol/kg. In addition, the Efficacy in the data set filed under Cavia porcellus [8] amounted to 0.15; in the data set listed under Cavia porcellus [11] it was 0.11. Moreover, the Ratio in data set [15] was determined as 4.1; in [17] it was 3.7; in [12] it was 692. For the same compound, in data set [9], the KL is 12.7 µM. The same compound showed a KH in data set [10] of 0.19 µM.
On to `O=C1CCCN1CC#CC[S+]1CCCC1.[Cl-]`, for which the Kd was 1.3 µM in the data set filed under Cavia porcellus [1] and 1.1 µM in the data set filed under Cavia porcellus [6]. In addition, the values for the EC50 (in the data set listed under Cavia porcellus [2]; in the data set filed under Cavia porcellus [3]; in data set [16]) were 0.25 µM, 1.2 µM and 5 µM, respectively. Besides, the IC50 in data set [4] worked out at 0.31 µM. The Binding in [5] is 37%. This compound also had an ED50 in the data set on Mus musculus of 0.35 µmol/kg. Further, the LD50 in [7] was 2.2 µmol/kg. For the same compound, the Efficacy in the data set listed under Cavia porcellus [8] turned out to be 0.057; in the data set filed under Cavia porcellus [11], 0.054. Further, the Ratio is 2.1 in [15], 2.3 in data set [17] and 1.4 in data set [12]. In data set [9], this compound came in with a KL of 0.99 µM. Also, the KH in data set [10] came to 0.069 µM.

Broadly, the Kd is the free concentration of one partner at which half of the binding sites on the other are occupied at equilibrium, for simple one-to-one binding. Read a high Kd as a looser complex. For orientation: EC50 means the concentration giving half of the maximal effect. The low end stands for greater potency, the high end for weaker potency. As a reminder, the IC50 is the concentration needed to halve the response being measured. A high value points to lower potency. Usually ED50 stands for the dose at which the effect has come halfway, by size or by number of responders. A lower ED50 goes with greater potency. What is called LD50 is the dose expected to kill half of the subjects tested.

(Values after ChEMBL document CHEMBL1123945, “Dimethylsulfonium and thiolanium analogues of the muscarinic agent oxotremorine” (J Med Chem, 1988).)
